Data: publication PMC8945107 (ACS Omega, 2022)

Assays:
[1] = test system: NCI-H460; assay: MTT antiproliferative assay, NCI-H460; format: cell-based; conditions: Homo sapiens, NCI-H460, 48 h, read-out: IC50 NCI-H460
Procedure, shortened: (§1)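 Cells in 96-well plates were preincubated 24 h, then exposed to test compound 48 h. MTT solution (5 mg/mL stock) was added for 4 h, medium removed, formazan dissolved in DMSO, plate shaken 1 min and absorbance read at 570 nm. Three independent experiments.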

[2] = test system: PC-3; assay: MTT antiproliferative assay, PC-3; format: cell-based; conditions: Homo sapiens, PC-3, 48 h, read-out: IC50 PC-3
Procedure, shortened: as §1

[3] = test system: human bronchial epithelioid cells (HBE); assay: MTT antiproliferative / cell viability assay, HBE; format: cell-based; conditions: 48 h, read-out: IC50 HBE
Procedure, shortened: as §1

[4] = test system: A549 cells; assay: Vacuolization, fluorescence inverted microscope; format: cell-based, human; conditions: 10 mM NAC with 2 μM 5e; vacuolization 12 h, MTT 24 h
Procedure, shortened: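 A549 cells were given 2 μM test compound for 12, 24 or 36 h, or 1–4 μM for 24 h, and photographed on an inverted fluorescence microscope. For antioxidant co-treatment, 10 mM NAC was combined with 2 μM compound. Vacuolization was imaged at 12 h, and viability was measured by MTT at 24 h (absorbance 570 nm after DMSO solubilisation).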

[5] = test system: A549 cells; assay: Detection of intracellular ROS; format: cell-based, human; conditions: 10 mM NAC with 2 μM 5e, 12 h
Procedure, shortened: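 A549 cells in 6-well plates were pretreated with NAC for 2 h, then treated with test compound. Afterward they were stained with 10 μM DCFH-DA in FBS-free medium for 0.5 h in the incubator and washed twice with PBS. Cells were collected, resuspended in PBS and analysed by flow cytometry.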

Structure (SMILES)	IC50 [1] [nM]	IC50 [2] [nM]	IC50 [3] [nM]	effect of NAC on vacuolization and cell death induced by 5e [4]	effect of NAC on ROS level induced by 5e [5]
COc1cccc2c1C(=O)c1c(O)c3c(c(O)c1C2=O)C[C@@](O)(C(=O)CO)C[C@@H]3O[C@H]1C[C@H](N)[C@H](O)[C@H](C)O1 [DOX, Doxorubicin]	3140 ± 570	1130 ± 200	2540 ± 160		
CC(=O)N[C@@H](CS)C(=O)O [NAC, N-acetylcysteine]				could not remarkably suppress vacuolization and cell death	could inhibit the level of ROS
